Results as given in ChEMBL document CHEMBL4028876, “Discovery of a Novel Piperidine-Based Inhibitor of Cholesteryl Ester Transfer Protein (CETP) That Retains Activity in Hypertriglyceridemic Plasma” (J Med Chem, 2017).
Calls of active or inactive are those of the source. The calls are words filed in the database; no cut-off is given here.

Legend:
[1] = target: T1, Cholesteryl ester transfer protein (Homo sapiens, UniProt P11597); assay: Inhibition of CETP in human plasma measured every 30 mins for 120 mins by fluorescence method
T1 sequence (P11597 whole entry): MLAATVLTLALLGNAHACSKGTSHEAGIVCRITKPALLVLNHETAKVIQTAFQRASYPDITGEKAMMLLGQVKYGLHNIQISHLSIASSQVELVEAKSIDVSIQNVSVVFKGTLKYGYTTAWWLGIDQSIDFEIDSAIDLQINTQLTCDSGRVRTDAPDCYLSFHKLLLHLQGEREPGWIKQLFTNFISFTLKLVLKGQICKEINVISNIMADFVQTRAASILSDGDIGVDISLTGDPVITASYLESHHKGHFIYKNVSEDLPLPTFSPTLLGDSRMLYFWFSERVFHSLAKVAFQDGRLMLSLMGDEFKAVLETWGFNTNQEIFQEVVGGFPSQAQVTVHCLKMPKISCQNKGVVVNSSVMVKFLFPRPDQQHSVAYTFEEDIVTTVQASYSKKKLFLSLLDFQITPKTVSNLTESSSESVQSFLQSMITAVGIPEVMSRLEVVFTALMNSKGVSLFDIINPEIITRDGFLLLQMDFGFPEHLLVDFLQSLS
How it was run: (§1)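 Pooled EDTA plasma from healthy male donors (final 50%) with compound in DMSO (final 1%). The reaction is started with fluorescent donor solution. Activity is the 30–90 min slope. IC50 is fitted to duplicate wells by a logistic equation.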

[2] = Half life in Sprague-Dawley rat at 1 mg/kg, iv or 3 mg/kg, po by LC-ESI-MS/MS analysis; type: ADME, organism-based; settings: in vivo
How it was run: (§2)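 Conscious 7-week-old male Sprague-Dawley rats on standard diet with free water. Dosing is 1 mg/kg iv bolus in N-methylpyrrolidin-2-one/PEG 200, or 3 mg/kg oral suspension in 0.5% aqueous methylcellulose. Blood is sampled at various time points after administration.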

[3] = Clearance in Sprague-Dawley rat plasma at 1 mg/kg, iv or 3 mg/kg, po by LC-ESI-MS/MS analysis; type: ADME, organism-based; how it was run: as §2
[4] = Volume of distribution in Sprague-Dawley rat at 1 mg/kg, iv or 3 mg/kg, po by LC-ESI-MS/MS analysis; type: ADME, organism-based; settings: in vivo; how it was run: as §2
[5] = AUC (infinity) in Sprague-Dawley rat at 1 mg/kg, iv or 3 mg/kg, po by LC-ESI-MS/MS analysis; type: ADME, organism-based; settings: in vivo; how it was run: as §2
[6] = Oral bioavailability in Sprague-Dawley rat at 3 mg/kg by LC-ESI-MS/MS analysis; type: ADME, organism-based; settings: in vivo; how it was run: as §2
Cytochrome P450 3A4 [7] = target: T2, Cytochrome P450 3A4 (Homo sapiens, UniProt P08684); assay: Inhibition of CYP3A4 (unknown origin) in the presence of midozolam; type: ADME
Cytochrome P450 3A4 [8] = target: T2, Cytochrome P450 3A4; assay: Inhibition of CYP3A4 (unknown origin) in the presence of testosterone; type: ADME
Cytochrome P450 2D6 = Cytochrome P450 2D6 (Homo sapiens, UniProt P10635); assay: Inhibition of CYP2D6 (unknown origin); type: ADME
Cytochrome P450 2C9 = Cytochrome P450 2C9 (Homo sapiens, UniProt P11712); assay: Inhibition of CYP2C9 (unknown origin); type: ADME
[9] = 1-Octanol-phosphate buffered saline partition coefficient, log D of compound at […] by tandem mass spectrometry method; type: physicochemical
Syrian golden hamster [10] = assay: Increase in HDL cholesterol level in Syrian hamster plasma at 0.3 and 10 mg/kg, po dosed once daily for 2 weeks and measured 24 hrs post last dose by HPLC size exclusion chromatography method relative to control; type: functional, organism-based; settings: Mesocricetus auratus
How it was run: (§3)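 Chow-fed hamsters gavaged once daily in the morning for 2 weeks (0.3, 1, 3, 10 mg/kg; vehicle 10 mL/kg). Blood is drawn from the abdominal vein under isoflurane 24 h post last dose, after a 16 h fast. Lipoprotein cholesterol is measured by Superose 6 HPLC with online enzymatic detection at 580 nm, standardized to control plasma. Mean ± SEM, n=6, Dunnett test.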

Hamster [11] = assay: Increase in HDL cholesterol levels in hamster plasma by HPLC size exclusion chromatography method relative to control; type: functional; settings: Cricetinae; how it was run: as §3
Syrian golden hamster [12] = assay: Reduction in LDL cholesterol level in Syrian hamster plasma at 0.3 and 10 mg/kg, po dosed once daily for 2 weeks and measured 24 hrs post last dose by HPLC size exclusion chromatography method relative to control; type: functional, organism-based; settings: Mesocricetus auratus; how it was run: as §3
Syrian golden hamster [13] = assay: Reduction in LDL cholesterol level in Syrian hamster plasma at 0.3 and 10 mg/kg, po dosed once daily for 2 weeks and measured 24 hrs post last dose by HPLC size exclusion chromatography method; type: functional, organism-based; settings: Mesocricetus auratus; how it was run: as §3
[14] = Drug uptake in Syrian hamster plasma at 10 mg/kg, po dosed once daily for 14 days measured 24 hrs post last dose by LC-MS/MS method; type: ADME, organism-based, Mesocricetus auratus; settings: in vivo
How it was run: (§4)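 Chow-fed hamsters dosed orally once daily for 14 days. Blood and ~100 mg adipose, adrenal and liver samples are taken 24 h after the final dose. Tissues are flash-frozen and stored at −80 °C. Total drug concentrations are measured by LC-MS/MS. Mean ± SEM, seven animals per group.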

[15] = Drug uptake in Syrian hamster adipose tissue at 10 mg/kg, po dosed once daily for 14 days measured 24 hrs post last dose by LC-MS/MS method; type: ADME, organism-based, Mesocricetus auratus; settings: in vivo; how it was run: as §4
[16] = Drug uptake in Syrian hamster adrenal tissue at 10 mg/kg, po dosed once daily for 14 days measured 24 hrs post last dose by LC-MS/MS method; type: ADME, organism-based, Mesocricetus auratus, Adrenal gland; settings: in vivo; how it was run: as §4
[17] = target: T3, Cholesteryl ester transfer protein (Homo sapiens) (UniProt P11597); assay: Inhibition of CETP activity in human serum at upto 1200 mg/dl serum triglyceride concentration by LC-MS/MS method; settings: in the assay text read “fluorescence method” for “LC-MS/MS method”
T3 sequence (whole entry): T1 sequence (P11597 whole entry)
How it was run: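 Three human serum pools of differing triglyceride level. IC50 values are the mean of two replicates per pool.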

Hamster [18] = assay: Ex vivo inhibition of CETP activity in hamster hypertriglyceridemia model treated with 100 mg/kg, iv Triton WR-1339 dosed 5 hrs post compound dose measured every 15 mins for 120 mins by fluorescence method; type: functional, organism-based; settings: Cricetinae
How it was run: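 Chow-fed hamsters given a single gavage dose of compound or vehicle. Triton WR-1339 (100 mg/kg) or saline is given iv 5 h later, and plasma is taken 3 h after that. Plasma (final 80%) is mixed with fluorescent donor in 50 mM Tris-HCl pH 7.4, 150 mM NaCl, 2 mM EDTA. Ex/em 485/535 nm, read every 15 min for 120 min at 37 °C. Activity is the 30–90 min slope. Five animals per group.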

Serum [19] = assay: Drug uptake in HDL fraction of human serum from human donors with normal triglyceride levels (<150 mg/dL) by LC-MS/MS method; type: ADME, cell-free
How it was run: (§5)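 Pooled unfasted human serum (mean TG 122, 347 or 958 mg/dL) spiked with inhibitor to 500 ng/mL, 37 °C, 1 h. NaBr density-gradient ultracentrifugation, 18.5 h at 15 °C. Acetonitrile precipitation, glyburide internal standard, LC-MS/MS in duplicate. Result given as % of total across pools.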

Serum [20] = assay: Drug uptake in LDL fraction of human serum from human donors with normal triglyceride levels (<150 mg/dL) by LC-MS/MS method; type: ADME, cell-free; how it was run: as §5
Serum [21] = assay: Drug uptake in lipoprotein deficient serum fraction of human serum from human donors with normal triglyceride levels (<150 mg/dL) by LC-MS/MS method; type: ADME, cell-free; how it was run: as §5
Serum [22] = assay: Drug uptake in triglyceride rich lipoprotein fraction of human serum from human donors with normal triglyceride levels (<150 mg/dL) by LC-MS/MS method; type: ADME, cell-free; how it was run: as §5
NCI-H295R = assay: Toxicty in human NCI-H295R cells assessed as increase in aldosterone levels at 0.1 to 10000 nM after 24 hrs by scintillation proximity assay; type: toxicity, cell-based; settings: 10 µM
Syrian golden hamster [23] = assay: Inhibition of CETP in Syrian hamster blood at 3 and 10 mg/kg, po dosed once daily for 2 weeks and measured 24 hrs post last dose; type: functional, organism-based; settings: Mesocricetus auratus
Serum [24] = assay: Drug uptake in triglyceride rich lipoprotein fraction of human serum from human donors with triglyceride levels ( 300-500 and >750 mg/dL) by LC-MS/MS method; type: ADME, cell-free; how it was run: as §5
[25] = target: T3, Cholesteryl ester transfer protein (Homo sapiens); assay: Inhibition of CETP in human plasma at 100 uM measured every 30 mins for 120 mins by fluorescence method
How it was run: as §1, with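 “solution. Ex/em 485/535 nm, read every 30 min for 120 min at 37 °C.” for “solution.”, “slope. Torcetrapib (1 or 10 µM) and DMSO define 100% and 0% inhibition.” for “slope.”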

Rattus norvegicus [26] = assay: Toxicity in cannulated Sprague-Dawley rat assessed as increase in mean arterial pressure at 5 mg/kg, iv by blood pressure transducer based method; type: organism-based; settings: in vivo
Rattus norvegicus [27] = assay: Toxicity in cannulated Sprague-Dawley rat assessed as increase in plasma aldosterone levels at 5 mg/kg, iv by radioimmunoassay; type: organism-based; settings: in vivo

T2 sequence (P08684 whole entry): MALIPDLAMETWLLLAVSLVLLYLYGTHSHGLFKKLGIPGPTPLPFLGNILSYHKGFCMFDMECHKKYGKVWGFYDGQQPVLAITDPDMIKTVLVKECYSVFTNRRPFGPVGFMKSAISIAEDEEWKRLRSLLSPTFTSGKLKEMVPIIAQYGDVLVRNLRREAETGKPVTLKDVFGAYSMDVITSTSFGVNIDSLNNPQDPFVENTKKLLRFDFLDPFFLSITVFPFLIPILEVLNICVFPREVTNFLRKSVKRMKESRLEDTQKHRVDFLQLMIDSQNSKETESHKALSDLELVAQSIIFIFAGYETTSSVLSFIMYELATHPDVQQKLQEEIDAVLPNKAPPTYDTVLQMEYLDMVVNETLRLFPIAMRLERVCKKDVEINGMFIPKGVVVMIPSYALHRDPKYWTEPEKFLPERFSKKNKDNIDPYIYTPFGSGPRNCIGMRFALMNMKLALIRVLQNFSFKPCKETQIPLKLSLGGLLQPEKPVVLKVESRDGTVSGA
Sequence of Cytochrome P450 2D6 (P10635 whole entry): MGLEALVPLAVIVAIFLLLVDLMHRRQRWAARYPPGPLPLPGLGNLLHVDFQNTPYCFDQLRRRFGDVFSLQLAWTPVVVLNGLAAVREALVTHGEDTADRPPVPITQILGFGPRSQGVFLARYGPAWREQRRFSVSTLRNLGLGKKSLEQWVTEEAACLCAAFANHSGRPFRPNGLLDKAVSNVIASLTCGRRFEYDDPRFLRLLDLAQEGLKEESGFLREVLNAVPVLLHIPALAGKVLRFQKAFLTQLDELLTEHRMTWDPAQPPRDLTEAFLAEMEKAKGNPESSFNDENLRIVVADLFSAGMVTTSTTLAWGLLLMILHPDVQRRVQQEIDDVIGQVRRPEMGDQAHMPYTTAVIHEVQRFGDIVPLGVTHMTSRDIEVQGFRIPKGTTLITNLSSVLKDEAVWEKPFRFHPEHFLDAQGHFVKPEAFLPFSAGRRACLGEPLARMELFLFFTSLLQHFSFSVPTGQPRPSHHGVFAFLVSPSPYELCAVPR
Sequence of Cytochrome P450 2C9 (P11712 whole entry): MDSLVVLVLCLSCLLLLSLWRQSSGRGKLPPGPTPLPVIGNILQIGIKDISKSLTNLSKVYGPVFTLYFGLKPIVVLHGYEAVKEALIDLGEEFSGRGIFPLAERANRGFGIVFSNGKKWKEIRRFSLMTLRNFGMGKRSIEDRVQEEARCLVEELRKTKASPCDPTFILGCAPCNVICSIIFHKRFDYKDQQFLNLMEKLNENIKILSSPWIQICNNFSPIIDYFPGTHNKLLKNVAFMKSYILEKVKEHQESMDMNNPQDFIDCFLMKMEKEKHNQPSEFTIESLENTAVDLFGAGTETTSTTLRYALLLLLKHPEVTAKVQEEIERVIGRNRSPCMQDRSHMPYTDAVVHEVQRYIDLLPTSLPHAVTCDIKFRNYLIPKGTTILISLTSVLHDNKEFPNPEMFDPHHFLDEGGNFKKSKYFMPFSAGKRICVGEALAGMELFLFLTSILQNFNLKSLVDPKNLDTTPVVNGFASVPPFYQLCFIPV

## CC[C@@H]1C[C@H](N(Cc2cc(C(F)(F)F)cc(C(F)(F)F)c2)c2ncc(N3CCOCC3)cn2)C[C@H](Cc2ccccc2)N1C(=O)OC(C)(C)C
[1]
  IC50: 60 nM
[2]
  half-life: 7.4 h
[3]
  clearance: 1.67 mL/min/kg
[4]
  Vd: 0.7 L/kg
[5]
  AUC(0-inf): 0.456 µM·h
[6]
  bioavailability: 3%
Cytochrome P450 3A4 [7]
  IC50: > 50000 nM
Cytochrome P450 3A4 [8]
  IC50: > 50000 nM
Cytochrome P450 2D6
  IC50: > 50000 nM
Cytochrome P450 2C9
  IC50: > 50000 nM

## CC[C@@H]1C[C@H](N(Cc2cc(C(F)(F)F)cc(C(F)(F)F)c2)C(=O)OC)C[C@H](CC)N1C(=O)OC(C)(C)C
[1]
  IC50: 1300 nM

## CCNC(=O)N1[C@H](CC)C[C@H](N(Cc2cc(C(F)(F)F)cc(C(F)(F)F)c2)c2ncc(Br)cn2)C[C@@H]1Cc1ccccc1 (racemic)
[1]
  IC50: 4800 nM

## COc1cc(F)c(C(C)C)cc1-c1ccc(C(F)(F)F)cc1CN1C(=O)O[C@H](c2cc(C(F)(F)F)cc(C(F)(F)F)c2)[C@@H]1C [ANACETRAPIB]
[9]
  logD: > 5.9
Syrian golden hamster [10]
  Activity: Dose-dependent effect
Hamster [11]
  Activity: Dose-dependent effect
Syrian golden hamster [12]
  Activity: Active
Syrian golden hamster [13]
  Activity: Dose-dependent effect
[14]
  Drug uptake: Not Active
[15]
  Drug uptake: Active
[16]
  Drug uptake: Active
[17]
  inhibition: inactive
Hamster [18]
  inhibition: inactive
Serum [19]
  Drug uptake: Active
Serum [20]
  Drug uptake: Active
Serum [21]
  Drug uptake: Active
Serum [22]
  Drug uptake: Active
NCI-H295R
  Activity: Non-Toxic
Syrian golden hamster [23]
  inhibition: Active
Serum [24]
  Drug uptake: Active

## CC[C@@H]1C[C@H](N(Cc2cc(C(F)(F)F)cc(C(F)(F)F)c2)C(=O)OC)CCN1C(=O)OC(C)(C)C (racemic)
[25]
  inhibition: 70%

## Cc1cc(C)c2c(c1)[C@@H](N(Cc1cc(C(F)(F)F)cc(C(F)(F)F)c1)c1nnn(C)n1)CCCN2C[C@H]1CC[C@H](C(=O)O)CC1 [EVACETRAPIB]
[1]
  IC50: 110 nM
[9]
  logD: 5.7

## CC[C@@H]1C[C@H](N(Cc2cc(C(F)(F)F)cc(C(F)(F)F)c2)C(=O)OC)C[C@H](Cc2ccccc2)N1C(=O)OC(C)(C)C (racemic)
[1]
  IC50: 771 nM

## CCOC(=O)N1c2ccc(C(F)(F)F)cc2[C@@H](N(Cc2cc(C(F)(F)F)cc(C(F)(F)F)c2)C(=O)OC)C[C@H]1CC [TORCETRAPIB]
[9]
  logD: > 4
NCI-H295R
  Activity: Toxic
Rattus norvegicus [26]
  Activity: Toxic
Rattus norvegicus [27]
  Activity: Toxic

## CC[C@@H]1C[C@H](N(Cc2cc(C(F)(F)F)cc(C(F)(F)F)c2)c2ncc(N3CCOCC3)cn2)C[C@H](Cc2ccccc2)N1C(=O)OC(C)(C)C (racemic)
[1]
  IC50: 164 nM

## CC[C@@H]1C[C@H](N(Cc2cc(Cl)cc(C(F)(F)F)c2)c2ncc(Br)cn2)C[C@H](Cc2ccccc2)N1C(=O)OC(C)(C)C (racemic)
[1]
  IC50: 240 nM
